Test results: article PMC4335074 (Clinical cancer research : an official journal of the …, 2014)
Like-named read-outs stand apart in the source and are kept apart here.

How the values were obtained:
[1] = cited from earlier work
CYP2C19 = conditions: no reference given; cited from earlier work
[2] = preclinical models; no reference given; cited from earlier work
pT70 4E-BP1 = assay: Immunoblotting of downstream signalling biomarkers in HCT116 cells; format: cell-based, Human; conditions: HCT116, 24 hours, immunoblot
Outline: (§1)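 HCT116 colon cancer cells (KRAS G13D; from ATCC, STR-authenticated) were exposed for 24 h to the AKT-inhibitor test compound, the MEK-inhibitor test compound, or both together, each at set concentrations, before immunoblot analysis of phospho-markers.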

pT202/Y204 ERK = assay: as above; format: cell-based, Human; conditions: HCT116, 24 hours, immunoblot
Outline: as §1

pS473 AKT [3] = assay: as above; format: cell-based, Human; conditions: HCT116, 24 hours, immunoblot
Outline: as §1

pS473 AKT [4] = conditions: at 57 nmol/L MK-2206, preclinical models; no reference given; cited from earlier work
P-glycoprotein = conditions: no reference given; cited from earlier work
[5] = tested on: pS235/236 S6 ribosomal protein (S6RP); assay: Immunoblotting of downstream signalling biomarkers in HCT116 cells; format: cell-based, Human; conditions: HCT116, 24 hours, immunoblot
Outline: as §1

AKT 3 = conditions: cited from earlier work
CYP1A2 = conditions: no reference given; cited from earlier work
[6] = Phase I combination study: pharmacokinetics; format: in vivo, human; conditions: for Cmax: selumetinib 100 mg QD, combination MTD cohort
tumour pS473 AKT = conditions: MK-2206 monotherapy 60 mg QOD; cited from earlier work
AKT 1 = conditions: cited from earlier work
CYP3A4 = conditions: no reference given; cited from earlier work
AKT 2 = conditions: cited from earlier work
KRAS-mutant NSCLC = conditions: phase II, KRAS-mutant NSCLC patients; cited from earlier work
MEK = conditions: non-ATP competitive; cited from earlier work
[7] = selumetinib monotherapy, cited from earlier work
pERK = conditions: at 6 hours, peripheral blood mononuclear cells and paired tumour biopsies; cited from earlier work

Compound: NC1(c2ccc(-c3nc4ccn5c(=O)[nH]nc5c4cc3-c3ccccc3)cc2)CCC1 [MK-2206]
- Terminal half-life (t1/2) ([1]; MK-2206 monotherapy 60 mg QOD): 71.3 h
- Maximum-tolerated dose (MTD) ([1]; MK-2206 monotherapy, QOD schedule): 60 mg
- Maximum-tolerated dose (MTD) ([1]; MK-2206 monotherapy, weekly schedule): 200 mg
- Clinical toxicities ([1]; MK-2206 monotherapy): erythematous maculopapular rash and stomatitis
- Dose-limiting toxicity (DLT) ([1]; MK-2206 monotherapy): Rash
- Inhibition of CYP2C19 (CYP2C19): neither of these drugs is a potent inhibitor
- Inhibition of pT70 4E-BP1 (pT70 4E-BP1): incompletely inhibited
- Inhibition of pT202/Y204 ERK (pT202/Y204 ERK): no effect
- Inhibition of pS473 AKT (pS473 AKT [3]): completely abrogated
- Inhibition of pS473 AKT (pS473 AKT [4]): > 70%
- P-glycoprotein inhibition (P-glycoprotein): only a weak inhibitor
- P-glycoprotein substrate status (P-glycoprotein): substrates
- Inhibition of pS235/236 S6RP [5]: no effect
- IC50 (AKT 3): 65 nM
- Inhibition of CYP1A2 (CYP1A2): neither of these drugs is a potent inhibitor
- half-life ([6]; human, in vivo, oral): 61.7 ± 15.2 h
- Patients achieving target steady-state trough concentration of >57 nmol/L ([6]; in 48 hours at the 135 mg QW MTD level): 100%
- Median suppression of post-dose tumour pS473 AKT (tumour pS473 AKT): 81%
- Inhibition of CYP3A4 (CYP3A4): neither of these drugs is a potent inhibitor
- IC50 (AKT 2): 12 nM

Compound: CC(=O)O[C@@]12CO[C@@H]1C[C@H](O)[C@@]1(C)C(=O)[C@H](O)C3=C(C)[C@@H](OC(=O)[C@H](O)[C@@H](NC(=O)OC(C)(C)C)c4ccccc4)C[C@@](O)([C@@H](OC(=O)c4ccccc4)[C@H]21)C3(C)C [docetaxel]
- Median overall survival (OS) (KRAS-mutant NSCLC): 5.3 months
- Progression free survival (KRAS-mutant NSCLC): 2.1 months

Compound: Cn1cnc2c(F)c(Nc3ccc(Br)cc3Cl)c(C(=O)NOCCO)cc21 [selumetinib]
- Inhibition of CYP2C19 (CYP2C19): neither of these drugs is a potent inhibitor
- Inhibition of pT70 4E-BP1 (pT70 4E-BP1): incompletely suppressed
- Inhibition of pT202/Y204 ERK (pT202/Y204 ERK): blocked pT202/Y204 ERK completely
- Inhibition of pS473 AKT (pS473 AKT [3]): did not affect
- IC50 (MEK): 10 to 14 nM
- P-glycoprotein inhibition (P-glycoprotein): not an inhibitor
- P-glycoprotein substrate status (P-glycoprotein): substrates
- Inhibition of pS235/236 S6RP [5]: incompletely suppressed
- Established dose ([7]; freebase powder formulation, BID): 100 mg
- Terminal t1/2 ([7]; hydrogen sulphate oral capsule): 5.3 h
- Clinical toxicities [7]: acneiform dermatitis, diarrhoea, fatigue, nausea, and peripheral oedema
- Dose-limiting toxicity (DLT) [7]: Rash
- Inhibition of CYP1A2 (CYP1A2): neither of these drugs is a potent inhibitor
- Cmax ([6]; human, in vivo, oral, Cmax range): 554 to 2540 ng/mL
- Cmax ([6]; human, in vivo, oral, Mean Cmax): 1140 ng/mL
- Suppression of pERK (pERK): observed
- Inhibition of CYP3A4 (CYP3A4): neither of these drugs is a potent inhibitor
